Compounds with a hit are over-represented: about 4.2% of the library has one in this group of screens.
OX1R antag-1: human HCRTR1 antagonism | actives 0.43% (n = 330,000) | inhibition, % at 5 µM | CHO/OX1R cells, Fluo-8 calcium fluorescence, orexin A | O43613;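 active = inhibition above its plate's threshold, mean inhibition of all tested compounds on the plate plus 3 SD, cut at about 37% in these data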;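 note: 0% = orexin A challenge wells and 100% = SB-334867-A antagonist wells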
TAAR1 antag: antagonists of human TAAR1; Q96RJ0; CHO RD-HGA16 TAAR1, Fluo-8 calcium fluorescence, antagonist; inhibition, % at 3 µM; actives 1.5% (n = 360,000);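 active = inhibition above a per-plate cutoff, the mean inhibition of test compounds on that plate plus 3 SD, cut at about 49% in these data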;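 note: 0% = DMSO plus EC80 beta-PEA response and 100% = DMSO alone without agonist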
Target sequence (Q96RJ0 whole entry, looked up): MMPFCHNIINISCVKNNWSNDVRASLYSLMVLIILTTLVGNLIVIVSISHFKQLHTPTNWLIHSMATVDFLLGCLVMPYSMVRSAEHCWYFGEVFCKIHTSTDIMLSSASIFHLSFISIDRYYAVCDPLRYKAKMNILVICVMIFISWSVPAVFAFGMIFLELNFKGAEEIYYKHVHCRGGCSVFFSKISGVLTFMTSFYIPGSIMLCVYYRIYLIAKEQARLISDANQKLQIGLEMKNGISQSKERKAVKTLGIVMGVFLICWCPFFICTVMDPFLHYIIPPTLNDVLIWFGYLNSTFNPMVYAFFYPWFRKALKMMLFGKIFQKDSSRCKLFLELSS
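Test system: RD-HGA16 CHO cells with stable hTAAR1 and Gα16 / Probe or stimulus: EC80 β-phenethylamine stimulus / Times: seeding 17-24 h prior, 75-min 37 °C, 30-min RT dye loading / Detection: Fluo-8 calcium-sensitive fluorescence / Read-out basis: % inhibition scaled between DMSO and EC80 PEA controls / Repeats: singlicate, one well per test compound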
TAAR1 agonist: agonists of human TAAR1; Q96RJ0; CHO RD-HGA16 TAAR1, Fluo-8 calcium fluorescence; vehicle wells 0%, saturating PEA agonist 100%; activation, % at 3 µM; actives 0.99% (n = 360,000);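 active = activation above the mean activation of all test compounds in the run plus 3 SD, cut at about 38% in these data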
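Test system: RD-HGA16 (CHO) cells co-expressing Gα16 and hTAAR1 | Doses: Single dose, 3 µM | Schedule: 17-24 h seeding, 75 min 37 °C dye, 30 min RT | Evaluation: % activation from peak over basal fluorescence ratio, DMSO-to-PEA scaled | Technique: Kinetic Fluo-8 calcium fluorescence | Benchmarks: Low control DMSO, high control PEA (EC100)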
GalR3 antagonist: antagonists of human GalR3; O60755; inhibition, % at 3 µM; HEK293 GalR3-CNG cAMP membrane potential fluorescence; galR3 body fused to GalR1 C-terminus; AID 651719; actives 0.44% (n = 360,000);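 active = inhibition above the screen-wide average plus 3 SD, cut at about 13% in these data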;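 note: forskolin and galanin both at EC90 stimulate the cells; cAMP rise reported by CNG channel membrane potential dye signal; 0% = forskolin plus galanin with DMSO and 100% = forskolin alone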
Target sequence (O60755 1-299 limits assumed): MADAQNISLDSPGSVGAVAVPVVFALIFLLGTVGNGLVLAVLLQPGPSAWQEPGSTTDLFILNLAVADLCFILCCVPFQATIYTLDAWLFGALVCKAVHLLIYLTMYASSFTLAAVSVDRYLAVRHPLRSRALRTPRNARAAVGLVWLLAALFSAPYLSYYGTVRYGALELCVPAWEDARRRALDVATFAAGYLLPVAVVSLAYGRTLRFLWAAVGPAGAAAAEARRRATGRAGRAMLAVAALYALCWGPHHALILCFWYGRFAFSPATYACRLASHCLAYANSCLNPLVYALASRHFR
CHO parental Ca: counter-screen for OX1R antagonists: effect in parental CHO cells; parental CHO-K1, ATP-induced calcium, Fluo-8 fluorescence; inhibition, % at 5.6 µM; actives 0.63% (n = 330,000); AID 463079;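 active = inhibition above that plate's mean sample inhibition plus 3 SD, cut at about 26% in these data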;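 note: 0% = ATP-challenged DMSO wells and 100% = DMSO wells without ATP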
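Assay system: parental CHO cells; Read-out basis: percent inhibition of ATP-evoked calcium rise, normalized to controls; Benchmarks: ATP and no-ATP DMSO wells; Compound dosing: single nominal dose of 5.6 µM per compound; Signal: Fluo-8 calcium dye fluorescence; Also added: ATP as calcium-mobilizing challenge; Repeats: singlicate.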
OX1R antag-2: antagonists of human orexin 1 receptor (OX1R). inhibition, % at 6.6 µM. O43613. actives 1.8% (n = 330,000). OX1R-expressing cells, FRET antagonist read-out; in the data active = inhibition mostly above about 38%, no sharp cut-off; inactive = mostly below about 40%;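 note: 0% = agonist challenge alone and 100% = reference antagonist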
* = called active by the depositor; . = no result given.

SMILES	OX1R antag-1	TAAR1 antag	TAAR1 agonist	GalR3 antagonist	CHO parental Ca	OX1R antag-2
CC(Cc1cccs1)NC(=O)Nc1ccc(Cl)c(Cl)c1 (stereo unspecified)	47.4*	-2.2	30.3	-1.8	62.7*	49.0*
O=C(NC1CCCC1)C(c1ccsc1)N(Cc1ccccc1)C(=O)Cc1cccs1 (stereo unspecified)	4.3	51.8*	6.4	-13.4	-33.7	13.4
Cc1ccc(-n2sc3cc(F)ccc3c2=O)c(C)c1	.	6.7	48.6*	-5.3	.	.
CCOC(=O)C1=C(COC(=O)c2cc([N+](=O)[O-])ccc2Cl)NC(=O)NC1C (stereo unspecified)	.	1.0	5.6	1.4	.	.
Cc1cccc(NS(=O)(=O)c2cc(C(=O)N3CCc4ccccc4C3)ccc2Cl)c1C	16.0	56.3*	10.2	0.5	-2.0	9.0
CCNc1nc(-c2sc(NC(=O)C(C)(C)C)nc2C)c(-n2cc(-c3ccccc3)nn2)s1	.	74.9*	9.2	-6.0	.	.
CCC1Sc2ccc(S(=O)(=O)Nc3ccc(OC)c(OC)c3)cc2NC1=O (stereo unspecified)	46.4*	11.1	10.7	-8.9	44.7*	24.4
COc1cc2c(cc1NC(=O)c1ccccc1F)CCCC2	-22.9	-30.4	1.1	-4.0	-3.5	20.8
O=C(CSc1nc2ncccc2[nH]1)NCc1ccco1	-2.8	-45.8	2.2	0.2	-4.0	6.4
COc1ccc(C(CNC(=O)c2ccc(-c3ccccc3Cl)o2)N2CCOCC2)cc1 (stereo unspecified)	-12.9	8.8	17.6	-4.1	-6.8	23.1
CCOC(=O)N1CCN(C(=O)c2cc(COc3ccc4ncccc4c3)on2)CC1	22.1	-10.6	9.4	-6.7	28.5*	12.3
c1ccc2c(c1)oc1c(Nc3ccc4c(c3)OCO4)ncnc12	-8.2	-2.6	8.4	-4.2	-11.0	66.0
CC(=O)Nc1nc(-c2ccc3c(c2)CCN3C(=O)C2CC2)c(C)s1	-10.9	-10.9	1.9	-7.4	-10.4	47.7*
O=[N+]([O-])c1ccc(NCCN2CCOCC2)c([N+](=O)[O-])c1	.	-11.2	1.7	-8.1	.	.
CN(C)c1ccc(NC(=O)Cn2ncn3c(cc4ccccc43)c2=O)cc1	-16.1	-6.1	0.1	-5.3	-7.0	6.4
CC(NC(=O)Nc1ccc([N+](=O)[O-])cc1)C(c1ccccc1)N1CCOCC1 (stereo unspecified)	-10.5	-3.0	48.9*	-1.3	-2.5	-2.6
O=S1(=O)NC(=NCc2ccco2)c2ccccc21	-16.8	-6.1	15.6	-4.5	-5.8	8.2
O=S(=O)(O)c1ccc(N2N=C(c3ccccc3)CC2c2ccccc2)cc1 (stereo unspecified)	-14.8	-21.4	3.7	0.7	-2.7	2.3
Cc1cc(C)n2nc(CNS(=O)(=O)c3ccc([N+](=O)[O-])cc3)nc2n1	4.6	-17.7	0.0	1.1	8.6	51.0*
CC1(C)CC(=O)C(N=Nc2ccc(Br)cc2)=C(O)C1	-18.8	-31.4	2.0	-3.3	-1.4	10.3
Cc1nc(NC(=O)c2oc3ccccc3c2C)sc1C(=O)N(C)C	11.9	19.5	2.8	-6.7	-6.1	53.9*
CCN(CC)c1ccc(NS(=O)(=O)c2ccc3c(c2)oc(=O)n3C)c(C)c1	-13.7	-28.7	1.8	.	-13.1	7.6
O=C(Nc1nnc(C2=COCCO2)o1)c1ccc([N+](=O)[O-])cc1	-8.1	-3.6	0.1	-0.1	-7.9	52.1*
Cc1ccc(S(=O)(=O)N(CC(=O)Nc2cccc(N(C)S(C)(=O)=O)c2)c2ccc(Cl)c(Cl)c2)cc1	31.5	19.4	1.0	3.5	22.2	24.4
N#CC1=C(N)N2C(=C(C#N)C13CCCCC3)SC1CCCCC12O (stereo unspecified)	14.1	36.6	19.6	-4.4	33.1*	5.1
SMILES	OX1R antag-1	TAAR1 antag	TAAR1 agonist	GalR3 antagonist	CHO parental Ca	OX1R antag-2
CCCNC(=O)C1(C)CCCN(C(=O)c2ccc(OC)cc2OC)C1 (stereo unspecified)	.	8.1	-0.3	-8.6	.	.
Cn1c(=O)c2c(nc3n2CC(CO)O3)n(C)c1=O (stereo unspecified)	-9.4	-13.6	7.2	-8.2	-8.3	12.8
CCCCOCC1CN(CCCC)S(=O)(=O)c2c(cccc2Sc2ccc(OC)c(OC)c2)O1 (stereo unspecified)	.	-18.9	0.0	-2.8	.	.
C=CCOC(=O)C(C#N)c1nc2ccccc2nc1N1CCN(c2ccccc2OC)CC1 (stereo unspecified)	-20.8	48.9*	7.7	-2.1	-30.9	23.4
COc1ccc(Cc2nc3ccc(C(=O)N4CCC(C(N)=O)CC4)cc3o2)cc1	.	-19.4	7.5	-6.7	.	.
O=C1C(Cl)=C(Nc2ccc(F)cc2)C(=O)N1CCc1ccccc1	-2.6	19.2	0.6	-6.9	-13.0	31.9
OC(CNCC(c1ccc(Cl)cc1Cl)c1c[nH]c2ccccc12)c1ccccc1 (stereo unspecified)	17.1	24.5	29.9	-9.2	32.6*	3.0
O=C(Nc1ccc(N2CCOCC2)c(Cl)c1)c1ccc(-n2cnnc2)cc1	-6.5	1.2	2.2	-4.2	2.7	14.8
Cc1cc(C)cc(NC(=O)c2ccc(Cn3nc(C)c(Cl)c3C)o2)c1	8.0	54.4*	28.6	-3.4	-8.3	15.4
CCC(=O)N1CCN(c2ccc(NC(=O)COc3ccccc3Cl)cc2)CC1	-2.4	15.8	21.4	-4.2	-17.2	5.9
CCN(CC)CCOC(=O)c1ccc(N/C=C(/C#N)c2nc(-c3ccc4c(c3)OCO4)cs2)cc1	-24.7	1.8	0.5	4.1	-8.0	5.3
Cc1nc(SCC(=O)Nc2nc3ccccc3s2)c(C#N)c(C)c1C	-16.8	9.6	4.1	-1.8	-17.4	53.2*
COc1cc(F)ccc1-c1csc(C(O)c2ccc(F)c(F)c2)n1 (stereo unspecified)	.	15.8	0.7	1.1	.	.
CCC(C)(C)n1nnnc1C(c1cc2ccc(OC)cc2[nH]c1=O)N1CCc2ccccc2C1 (stereo unspecified)	-13.1	3.0	74.7*	-5.9	-10.2	13.0
COc1ccc(C(CNC(=O)c2ccc(S(=O)(=O)Nc3ccc(F)cc3)cc2)N(C)C)cc1 (stereo unspecified)	-2.5	16.8	45.1*	-10.2	1.9	19.3
CC(=O)Nc1ccc(NC(=O)C(C)OC(=O)c2ccccc2NS(=O)(=O)c2cccs2)cc1 (stereo unspecified)	-15.7	-4.7	9.5	-2.7	-12.6	14.9
c1csc(CNc2nc(NCC3CCCCC3)c3sccc3n2)c1	.	60.8*	43.2*	0.5	.	.
CC(NC(=O)c1ccncc1)c1ccc(Cl)cc1Cl (stereo unspecified)	-14.8	-8.0	5.7	-9.8	-8.5	1.6
COc1ccccc1-c1c(C(F)(F)F)oc2cc(OC(=O)c3ccc([N+](=O)[O-])cc3)ccc2c1=O	-2.6	-3.0	3.2	-5.3	-13.4	72.5*
O=S(=O)(c1ccc(F)cc1)c1nc(-c2ccco2)oc1NCCCn1ccnc1	.	12.1	1.9	3.2	.	.

Screening results from PubChem.
